Bioassay records: PubChem BioAssay, Broad Institute
This is a sample that favours compounds with a hit; in the whole collection about 1.4% have one here.
CAL PDZ FP-1: human CAL PDZ-peptide interaction inhibition | 330,000 tested, 0.02% active | purified CAL PDZ, TMR-peptide fluorescence polarization, 1 h | inhibition, % at 20 µM;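 active = highest replicate inhibition of at least 40%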
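Material: tagged CAL PDZ domain; buffer or medium: 25 mM sodium phosphate pH 7.4, 150 mM NaCl, TCEP, IgG, Thesit; compound dosing: single point, 20 µM; schedule: 1 h incubation at room temperature before polarization reading; measured by: FP readout, S and P plane fluorescence; read-out basis: percent inhibition from loss of millipolarization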
CAL PDZ FP-2: inhibitors of human CAL PDZ peptide binding; Q9HD26; purified CAL PDZ, TMR-peptide fluorescence polarization, 1 h; inhibition, % at 24.9 µM; 300,000 tested, 0.92% active; AID 602252;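 active = mean inhibition of at least 30% with at least half of replicates also reaching 30%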
ARNT TACC3 PPI: disruptors of human ARNT/TACC3 interaction; Q9Y6A5; AlphaScreen His-ARNT PAS-B/GST-TACC3 binding, luminescence; TACC3 fragment carries E629A point mutation; inhibition, % at 9.99 µM; 390,000 tested, 0.66% active; AID 623870;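 active = mean inhibition of replicates at least 50% and at least half of replicates each reaching 50%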
Dyrk1A ADPGlo: Dyrk1A (rat) kinase inhibition; ADP-Glo luminescence, NFATc1 peptide; AID 504441; Q63470; 310,000 tested, 0.43% active; inhibition, % at 12.5 µM; in the data active = inhibition above about 50%
Numbers stand for hits; - = inactive; . = not tested or not shown; ! = not confirmed by another sample.

SMILES | CAL PDZ FP-1 | CAL PDZ FP-2 | ARNT TACC3 PPI | Dyrk1A ADPGlo
O=C(NC1CCCCC1)C(=S)NCCc1ccccc1 | - | 43 | - | -
COC(=O)/C(=C/Nc1ccc(O)cc1)[N+](=O)[O-] | - | 65.6 | 23.7 | -
O=C(O)C[C@@H]1C[C@@H]2c3cc(NC(=O)c4ccc5c(c4)OCO5)ccc3O[C@@H]2[C@@H](CO)O1 | . | . | - | .
C[C@H](NC(=O)c1ccco1)C(=O)Nc1nnc(SCc2ccccc2)s1 | - | - | - | -
CCOc1ccc(S(=O)(=O)NC(C)C(=O)NCc2ccc3c(c2)OCO3)cc1 (configuration not stated) | - | 75.8 | - | -
COc1ccc(CN(C)C[C@@H]2OCCCC[C@@H](C)Oc3ccc(NC(=O)Nc4ccc(F)cc4)cc3C(=O)N([C@@H](C)CO)C[C@@H]2C)cc1 | . | . | - | .
COc1ccc(C(=O)C2CCN(C(=O)c3ccc(OC)cc3)CC2)cc1 | - | 74.1 | - | -
Cc1noc(C)c1NC(=O)Nc1ccc2c(c1)C(=O)N([C@H](C)CO)C[C@H](C)[C@@H](CN(C)S(=O)(=O)c1ccc(Cl)cc1)OCCCC[C@H](C)O2 | . | . | - | .
Cc1csc(=O)n1CCC(=O)OC(C)C(=O)Nc1ccc(N2CCOCC2)cc1 (configuration not stated) | - | - | - | .
O=C(/C=C/c1ccccc1)NC(=S)NNC(=O)c1ccco1 | - | - | 52 | -
CCN(CC)CCC(c1ccc(N(C)C)cc1)c1c(OC)cc(OC)c2c(-c3ccccc3)cc(=O)oc12 (configuration not stated) | - | - | 38.6 | .
CCN(CC)S(=O)(=O)c1ccc(NC(=S)NC(=O)C2CCC2)cc1 | - | 54 | - | .
O=C(O)CCN(Cc1ccccc1)S(=O)(=O)c1ccccc1Cl | - | 52.3 | - | .
O=C(c1cc(COc2ccccc2)on1)N1CCCC(CN2CCOCC2)C1 (configuration not stated) | - | 52.5 | - | -
CN1C(=S)SC(/[N+]([O-])=C\c2ccccc2)C1(C)C (configuration not stated) | - | - | - | -
CCCCOc1cc(NCc2ccccc2)c2ncn(C(C)C)c2c1 | - | - | - | -
COC(=O)/C=C/c1c(C)[nH]c(=O)[nH]c1=O | - | - | - | -
CN(CC(=O)NC1CCCC1)S(=O)(=O)c1cccc(Cl)c1 | - | - | - | -
CC(Oc1ccc2ccccc2c1)C(=O)N/N=C/c1cccnc1 (configuration not stated) | - | - | - | -
COc1ccc(CNC(=O)C[C@H]2C[C@H]3c4cc(NC(=O)C5CCC5)ccc4O[C@H]3[C@H](CO)O2)cc1 | . | . | - | .
N#Cc1c(NCc2ccccc2)ccnc1Cl | - | 40 | - | -
NC(=O)NC(CC(=O)NNC(=O)c1ccccn1)c1ccccc1Cl (configuration not stated) | - | 108.9 | - | .
CCN1CCN(C(CNS(=O)(=O)c2ccccc2)c2ccccc2)CC1 (configuration not stated) | - | 43 | - | -
O=C(Cc1ccncc1)Nc1ccc2c(c1)[C@H]1C[C@H](CC(=O)N3CCCCC3)O[C@@H](CO)[C@H]1O2 | . | . | - | .
Cc1cc(NC(=O)CN(C)S(=O)(=O)c2cccc(Cl)c2)no1 | - | 112.5 | - | -
SMILES | CAL PDZ FP-1 | CAL PDZ FP-2 | ARNT TACC3 PPI | Dyrk1A ADPGlo
O=C(C[C@@H]1CC[C@H]2[C@@H](COC[C@H](O)CN2Cc2ccc3c(c2)OCO3)O1)N1CCOCC1 | . | . | - | .
CO[C@H]1CN(C)C(=O)c2cc(NC(=O)Cc3ccccc3)ccc2OC[C@H](C)NC[C@@H]1C | . | . | - | .
CCCC(=O)NC(c1ccc(OC)cc1)c1ccc2cccnc2c1O (configuration not stated) | - | - | - | -
O=C(CN1CC(=O)Oc2ccccc21)OCC(=O)c1ccc(Br)cc1 | - | - | 71.5 | -
CN(C)S(=O)(=O)c1cccc(NC(=S)N/N=C/c2ccc(O)c(O)c2O)c1 | - | - | 68.7 | -
COc1ccccc1NC(=O)CCC(=O)O | - | - | - | -
S=C(NCCCn1ccnc1)Nc1cccc(Cl)c1 | - | - | 41.6 | -
Cc1[nH]n(-c2ccccc2)c(=O)c1/C=N/NC(=O)C(C)C | - | . | 70.0 | -
Cc1noc(C)c1COc1ccc(CC(=O)NCCc2ccccc2)cc1 | - | 108 | - | -
COc1ccc2c(CC(=O)OCC(=O)Nc3cccc(S(N)(=O)=O)c3)coc2c1 | - | 50.5 | - | -
C[C@H](CO)N1C[C@H](C)[C@H](CN(C)S(=O)(=O)c2cn(C)cn2)Oc2cc(C3=CCCCC3)ccc2S1(=O)=O | . | . | - | .
CCC(CO)Oc1cc(NCc2ccccc2)c2ncn(C(C)C)c2c1 (configuration not stated) | - | - | 40.6! | -
Cc1cc(/C=N/NC(=O)c2ccccn2)c(C)n1-c1cccc([N+](=O)[O-])c1 | - | - | 67.7 | -
NC(=O)Nc1ccc(C(=O)OCC(=O)N(Cc2ccccc2)C2CCS(=O)(=O)C2)cc1 (configuration not stated) | - | 37 | - | -
COc1ccc(/C=C/C(=O)NCC(=O)N/N=C(/CCC(=O)O)c2ccccc2)cc1 | - | 32 | - | -
Cc1ccc(C)c(NC(=O)c2ncn[nH]2)c1 | - | - | - | -
CCn1c(SCC(=O)Nc2cccc(OC)c2)nc2ccccc2c1=O | - | - | - | -
Cc1[nH]n(-c2cccc3ccccc23)c(=O)c1/C=N/NC(=O)c1cccc([N+](=O)[O-])c1 | - | - | - | -
